This passage reports inhibition and IC50 results from ChEMBL document CHEMBL4368879, “Crystallographic and SAR analyses reveal the high requirements needed to selectively and potently inhibit SIRT2 deacetylase and decanoylase” (Medchemcomm, 2019).

Experiment [1] concerns the target T1, NAD-dependent protein deacetylase sirtuin-2 (Homo sapiens) (UniProt Q8IXJ6).
T1 sequence (whole entry): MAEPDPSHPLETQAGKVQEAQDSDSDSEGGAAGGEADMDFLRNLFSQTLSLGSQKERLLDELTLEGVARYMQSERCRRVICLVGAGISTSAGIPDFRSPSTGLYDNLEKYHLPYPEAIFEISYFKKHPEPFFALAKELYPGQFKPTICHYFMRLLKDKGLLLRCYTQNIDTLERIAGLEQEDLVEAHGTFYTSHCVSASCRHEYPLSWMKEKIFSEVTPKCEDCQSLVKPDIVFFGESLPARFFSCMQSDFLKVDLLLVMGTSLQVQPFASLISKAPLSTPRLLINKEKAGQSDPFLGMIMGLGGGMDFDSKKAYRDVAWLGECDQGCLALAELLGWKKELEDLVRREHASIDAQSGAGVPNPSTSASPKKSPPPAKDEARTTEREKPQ
The experiment is described as follows: Inhibition of recombinant SIRT2 (unknown origin) using RLIK(Ac)AMC as substrate assessed as reduction in deacetylase activity at 10 uM after 2 hrs in presence of NAD+ by fluorescence assay relative to control. A digest of the protocol: (§1)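 Fluorogenic sirtuin assay in 25 mM Tris–HCl pH 8.0, 150 mM NaCl, 10% glycerol. Enzyme at 0.1 μM with 10 μM substrate (RLIK(Ac)AMC or ETDK(Ca)AMC) and 400 μM NAD+, 2 h at 25 °C with shaking. Reaction stopped with a trypsin plus 4 mM nicotinamide solution, then 30 min more at 25 °C. Fluorescence read on a plate reader.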

Experiment [2] concerns the target T1, NAD-dependent protein deacetylase sirtuin-2 (Homo sapiens). The experiment is described as follows: Inhibition of recombinant SIRT2 (unknown origin) using ETDK(Ca)AMC as substrate assessed as reduction in decanoylase activity at 10 uM after 2 hrs in presence of NAD+ by fluorescence assay relative to control. A digest of the protocol:
as §1

For experiment [3] the target is unchanged. In words: Inhibition of recombinant SIRT2 (unknown origin) using RLIK(Ac)AMC as substrate assessed as reduction in deacetylase activity at 100 uM after 2 hrs in presence of NAD+ by fluorescence assay relative to control. In a few lines:
as §1

Experiment [4] shares this target. The experiment is described as follows: Inhibition of recombinant SIRT2 (unknown origin) using ETDK(Ca)AMC as substrate assessed as reduction in decanoylase activity at 100 uM after 2 hrs in presence of NAD+ by fluorescence assay relative to control. In a few lines:
as §1

Experiment [5] concerns the target T2, NAD-dependent protein deacetylase sirtuin-2 (Homo sapiens, UniProt Q8IXJ6).
T2 sequence (Q8IXJ6 whole entry): T1 sequence (whole entry)
In words: Inhibition of recombinant SIRT2 (unknown origin) using ETDK(Ca)AMC as substrate assessed as reduction in decanoylase activity after 2 hrs in presence of NAD+ by fluorescence assay. A digest of the protocol:
as §1

In experiment [6] the target is T2, NAD-dependent protein deacetylase sirtuin-2. The experiment is described as follows: Inhibition of recombinant SIRT2 (unknown origin) using RLIK(Ac)AMC as substrate assessed as reduction in deacetylase activity after 2 hrs in presence of NAD+ by fluorescence assay. A digest of the protocol: as §1
Experiment [7] has as its target T3, NAD-dependent protein deacetylase sirtuin-1 (Homo sapiens) (UniProt Q96EB6).
T3 sequence (whole entry): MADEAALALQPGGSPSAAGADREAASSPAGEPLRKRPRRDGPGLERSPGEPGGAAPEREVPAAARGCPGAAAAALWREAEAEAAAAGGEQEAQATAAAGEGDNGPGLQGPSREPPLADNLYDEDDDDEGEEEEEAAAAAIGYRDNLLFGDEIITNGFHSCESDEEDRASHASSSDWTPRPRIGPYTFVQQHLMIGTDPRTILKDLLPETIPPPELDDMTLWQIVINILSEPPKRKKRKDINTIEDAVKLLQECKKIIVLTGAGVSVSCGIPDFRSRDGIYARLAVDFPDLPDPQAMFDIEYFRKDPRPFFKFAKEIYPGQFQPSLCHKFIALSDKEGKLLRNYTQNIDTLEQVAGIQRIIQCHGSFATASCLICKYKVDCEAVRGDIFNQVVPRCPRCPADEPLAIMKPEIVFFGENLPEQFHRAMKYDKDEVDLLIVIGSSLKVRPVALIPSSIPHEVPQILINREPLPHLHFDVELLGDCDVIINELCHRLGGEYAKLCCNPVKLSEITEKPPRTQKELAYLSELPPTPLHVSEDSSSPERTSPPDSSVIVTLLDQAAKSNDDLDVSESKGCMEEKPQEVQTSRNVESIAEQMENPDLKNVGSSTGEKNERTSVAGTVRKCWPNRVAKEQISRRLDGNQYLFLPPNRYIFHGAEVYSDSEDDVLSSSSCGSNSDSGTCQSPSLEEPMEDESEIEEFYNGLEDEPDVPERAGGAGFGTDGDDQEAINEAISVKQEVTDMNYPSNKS
In words: Inhibition of recombinant SIRT1 (unknown origin) using RLIK(Ac)AMC as substrate assessed as reduction in deacetylase activity after 2 hrs in presence of NAD+ by fluorescence assay. In a few lines:
as §1

Experiment [8] deals with T4, NAD-dependent protein deacetylase sirtuin-3, mitochondrial (Homo sapiens) (UniProt Q9NTG7).
T4 sequence (whole entry): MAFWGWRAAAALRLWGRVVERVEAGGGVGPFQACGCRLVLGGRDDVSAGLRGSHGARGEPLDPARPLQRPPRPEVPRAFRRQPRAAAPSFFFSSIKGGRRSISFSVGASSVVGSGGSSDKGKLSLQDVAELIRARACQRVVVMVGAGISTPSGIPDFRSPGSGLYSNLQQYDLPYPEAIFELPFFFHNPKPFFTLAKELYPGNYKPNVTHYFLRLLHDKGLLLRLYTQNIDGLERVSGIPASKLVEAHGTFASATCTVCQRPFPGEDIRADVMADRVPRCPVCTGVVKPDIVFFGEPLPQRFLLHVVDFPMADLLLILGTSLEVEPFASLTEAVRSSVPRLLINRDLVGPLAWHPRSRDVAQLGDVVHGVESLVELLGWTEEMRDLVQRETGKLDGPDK
The experiment is described as follows: Inhibition of recombinant SIRT3 (unknown origin) using ETDK(Ca)AMC as substrate assessed as reduction in decanoylase activity after 2 hrs in presence of NAD+ by fluorescence assay. In a few lines: as §1

Experiment [9] has as its target NAD-dependent protein deacylase sirtuin-5, mitochondrial (Homo sapiens) (UniProt Q9NXA8). In words: Inhibition of recombinant SIRT5 (unknown origin) using ETDK(Ca)AMC as substrate assessed as reduction in decanoylase activity after 2 hrs in presence of NAD+ by fluorescence assay. A digest of the protocol: as §1
Experiment [10] deals with T4, NAD-dependent protein deacetylase sirtuin-3, mitochondrial (Homo sapiens). In words: Inhibition of recombinant SIRT3 (unknown origin) using RLIK(Ac)AMC as substrate assessed as reduction in deacetylase activity after 2 hrs in presence of NAD+ by fluorescence assay. A digest of the protocol:
as §1

The target in experiment [11] is NAD-dependent protein deacylase sirtuin-6 (Homo sapiens) (UniProt Q8N6T7). In words: Inhibition of recombinant SIRT6 (unknown origin) using ETDK(Ca)AMC as substrate assessed as reduction in decanoylase activity after 2 hrs in presence of NAD+ by fluorescence assay. A digest of the protocol:
as §1

The target in experiment [12] is NAD-dependent protein deacylase sirtuin-5, mitochondrial (Homo sapiens) (UniProt Q9NXA8). The experiment is described as follows: Inhibition of recombinant SIRT5 (unknown origin) using RLIK(Ac)AMC as substrate assessed as reduction in deacetylase activity after 2 hrs in presence of NAD+ by fluorescence assay. In a few lines:
as §1

Experiment [13] has as its target NAD-dependent protein deacylase sirtuin-6 (Homo sapiens) (UniProt Q8N6T7). In words: Inhibition of recombinant SIRT6 (unknown origin) using RLIK(Ac)AMC as substrate assessed as reduction in deacetylase activity after 2 hrs in presence of NAD+ by fluorescence assay. A digest of the protocol:
as §1

For experiment [14], the target named is T3, NAD-dependent protein deacetylase sirtuin-1 (Homo sapiens). In words: Inhibition of recombinant SIRT1 (unknown origin) using ETDK(Ca)AMC as substrate assessed as reduction in decanoylase activity after 2 hrs in presence of NAD+ by fluorescence assay. In a few lines: as §1

The source made the active and inactive calls. The calls are words filed in the database; no cut-off is given here.

NAD-dependent protein deacylase sirtuin-5, mitochondrial (Homo sapiens), sequence (Q9NXA8 37-310 limits assumed): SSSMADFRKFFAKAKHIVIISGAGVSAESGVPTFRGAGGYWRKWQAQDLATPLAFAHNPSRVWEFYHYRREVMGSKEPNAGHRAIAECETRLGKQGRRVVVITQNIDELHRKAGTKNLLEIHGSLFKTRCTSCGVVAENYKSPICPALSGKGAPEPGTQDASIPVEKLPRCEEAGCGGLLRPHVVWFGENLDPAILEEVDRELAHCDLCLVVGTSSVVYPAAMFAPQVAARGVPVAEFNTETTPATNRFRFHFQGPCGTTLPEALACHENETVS
NAD-dependent protein deacylase sirtuin-6 (Homo sapiens), sequence (Q8N6T7 whole entry): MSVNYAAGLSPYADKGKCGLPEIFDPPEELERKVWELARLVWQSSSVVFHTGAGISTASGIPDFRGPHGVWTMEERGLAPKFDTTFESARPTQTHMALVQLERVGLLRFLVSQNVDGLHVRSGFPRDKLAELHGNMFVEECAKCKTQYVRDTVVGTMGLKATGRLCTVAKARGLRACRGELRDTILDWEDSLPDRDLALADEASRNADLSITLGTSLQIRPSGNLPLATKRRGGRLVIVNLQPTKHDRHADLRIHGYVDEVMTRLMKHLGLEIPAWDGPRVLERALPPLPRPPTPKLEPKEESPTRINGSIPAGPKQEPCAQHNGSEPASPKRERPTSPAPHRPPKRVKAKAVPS

As to `Cc1cc(C)nc(SCC(=O)Nc2ccc(Sc3cccnc3)cc2)n1`, the inhibition (usually the change of the read-out against control, counted positive when it falls) in [1] was 42%; in experiment [2], 23%; in experiment [3], 67%; in [4], 60%.
For `Cc1cc(C)nc(SCC(=O)Nc2ccc(Sc3ccc(C(F)(F)F)cc3)cc2)n1` the same measures were 28%, 18%, 51% and 42%.
For `Cc1cc(C)nc(SCC(=O)Nc2ccc(Sc3ccsc3)cc2)n1` the same measures were 50%, 18%, 62% and 58%.
For `Cc1cc(C)nc(SCC(=O)Nc2ccc(Sc3ccc(OC(F)(F)F)cc3)cc2)n1` the same measures were 40%, 23%, 60% and 63%.
As to `Cc1cc(C)nc(SCC(=O)Nc2cccc(Sc3ccccc3)c2)n1`, the concentration for half-maximal inhibition (IC50) – broadly, the concentration at which inhibition is half-maximal – in experiment [5] was 62.1 µM; in experiment [6], 6.65 µM. The inhibition in experiment [1] was determined as 65%; in [2], 5%; in experiment [3], 73%; in experiment [4], 30%.
In the case of `CC(=O)c1ccc(Sc2ccc(NC(=O)CSc3nc(C)cc(C)n3)cc2)cc1`, the inhibition in experiment [1] is 6%; in experiment [2], 8%; in experiment [3] it was 5%; in experiment [4] it was 35%.
As to `Cc1cc(C)nc(SCC(=O)Nc2ccc(S(=O)(=O)c3ccccc3)cc2)n1`, the inhibition came out at 8% in experiment [1], 5% in experiment [2], 50% in experiment [3] and 18% in [4].
As to `Cc1cc(C)nc(SCC(=O)Nc2ccc(Sc3cccc4ccccc34)cc2)n1`, the inhibition is 42% in [1], 42% in experiment [2], 53% in [3] and 58% in experiment [4].
As for `Cc1cc(C)nc(SCC(=O)Nc2cccc(COc3ccccc3)c2)n1`, the inhibition in experiment [1] was determined as 53%; in experiment [2] it was 32%; in experiment [3], 76%.
`COc1cccc(Sc2ccc(NC(=O)CSc3nc(C)cc(C)n3)cc2)c1`: the inhibition entry in experiment [7], in experiment [8], in experiment [9], in experiment [10], in [11] and in [12] was “inactive” each time. For the same compound, the inhibition result in experiment [13] and in experiment [14] was “inactive” each time. Also, the half-maximal inhibitory concentration (IC50) in [5] was 8.33 µM; in experiment [6] it was 0.7 µM. For the same compound, the inhibition was found to be 80% in experiment [1], 70% in experiment [2], 85% in experiment [3] and 80% in experiment [4].
Regarding `Cc1cccc(Sc2ccc(NC(=O)CSc3nc(C)cc(C)n3)cc2)c1`, the inhibition in experiment [1] worked out at 70%; in experiment [2], 54%; in experiment [3], 76%; in [4], 65%.
As for `COc1ccc(Sc2ccc(NC(=O)CSc3nc(C)cc(C)n3)cc2)cc1`, the inhibition in [1] worked out at 55%; in [2], 20%; in experiment [3] it was 65%; in experiment [4], 58%.
For `Cc1cc(C)nc(SCC(=O)Nc2ccc([S+]([O-])c3ccccc3)cc2)n1` (stereo unspecified) the same measures were 5%, 4%, 40% and 23%.
With `Cc1ccc(Sc2ccc(NC(=O)CSc3nc(C)cc(C)n3)cc2)cc1`, the inhibition in [1] was 30%; in [2] it was 10%; in [3], 63%; in [4], 70%.
On to `Cc1cc(C)nc(SCC(=O)Nc2ccc(Sc3ccc4ccccc4c3)cc2)n1`, for which the inhibition was found to be 51% in experiment [1], 23% in experiment [2], 70% in experiment [3] and 38% in experiment [4].
As to `Cc1cc(C)nc(SCC(=O)Nc2ccc(Sc3ccccc3)cc2)n1`, the IC50 stood at 11.6 µM in [5] and 1.32 µM in [6]. In addition, the inhibition in [1] is 70%; in experiment [2], 38%; in [3], 80%; in experiment [4] it was 53%.
Consider `Cc1cc(C)nc(SCC(=O)Nc2ccc(Sc3cccc(C(F)(F)F)c3)cc2)n1`, for which the inhibition entry in experiment [7], in [8], in experiment [9], in [10], in experiment [11] and in [12] was “inactive” throughout. Moreover, the inhibition result in experiment [13] and in experiment [14] was “inactive” in each case. Also, the IC50 in experiment [5] was 17.6 µM; in experiment [6] it was 0.85 µM. For the same compound, the inhibition was found to be 72% in experiment [1], 72% in experiment [2], 82% in experiment [3] and 77% in experiment [4].
